Like-named read-outs stand apart in the source and are kept apart here.
Columns and labels:
[1] = test system: SK-OV-3; assay: cells; type: cell-based; conditions: SK-OV-3, 10^−5 M, 48 h
[2] = test system: ACHN; assay: cells; type: cell-based; conditions: 10^−5 M, 48 h
[3] = test system: MOLT-4; assay: cells; type: cell-based; conditions: MOLT-4, 10^−5 M, 48 h
[4] = test system: SR; assay: cells; type: cell-based; conditions: 10^−5 M, 48 h
[5] = test system: RPMI-8226; assay: cells; type: cell-based; conditions: RPMI-8226, 10^−5 M, 48 h
[6] = test system: RXF 393; assay: cells; type: cell-based; conditions: RXF 393, 10^−5 M, 48 h
[7] = test system: OVCAR-5; assay: cells; type: cell-based; conditions: OVCAR-5, 10^−5 M, 48 h
[8] = test system: SK-MEL-2; assay: cells; type: cell-based; conditions: SK-MEL-2, 10^−5 M, 48 h
[9] = test system: NCI-H23; assay: cells; type: cell-based; conditions: NCI-H23, 10^−5 M, 48 h
[10] = test system: EKVX; assay: NCI-60 SRB screen, Non-small cell lung cancer; type: cell-based, human; conditions: 10^−5 M, 48 h
[11] = test system: HT29; assay: cells; type: cell-based; conditions: HT29, 10^−5 M, 48 h
[12] = test system: OVCAR-4; assay: cells; type: cell-based; conditions: OVCAR-4, 10^−5 M, 48 h
[13] = test system: SF-295; assay: cells; type: cell-based; conditions: SF-295, 10^−5 M, 48 h
[14] = test system: HCC-2998; assay: cells; type: cell-based; conditions: HCC-2998, 10^−5 M, 48 h
[15] = test system: HL-60 (TB); assay: cells; type: cell-based; conditions: HL-60(TB), 10^−5 M, 48 h
[16] = target: p38MAPKα (Homo sapiens, UniProt Q16539); assay: in vitro kinase assay, GST-ATF2; type: biochemical
Chain of p38MAPKα (Q16539 whole entry): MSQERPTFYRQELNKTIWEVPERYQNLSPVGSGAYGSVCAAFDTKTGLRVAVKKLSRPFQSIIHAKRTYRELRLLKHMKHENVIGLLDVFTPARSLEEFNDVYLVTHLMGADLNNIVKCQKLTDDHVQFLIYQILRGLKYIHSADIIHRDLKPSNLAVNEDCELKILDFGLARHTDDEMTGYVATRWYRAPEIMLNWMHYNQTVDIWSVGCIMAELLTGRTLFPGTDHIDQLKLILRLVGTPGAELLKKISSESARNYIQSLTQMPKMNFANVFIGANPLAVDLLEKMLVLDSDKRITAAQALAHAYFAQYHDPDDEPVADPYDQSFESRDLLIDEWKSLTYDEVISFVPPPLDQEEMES

[17] = target: ERK1 (Homo sapiens, UniProt P27361); assay: in vitro radioactive kinase assay, Ets-1 phosphorylation by ERK1; type: biochemical
Chain of ERK1 (P27361 whole entry, species assumed): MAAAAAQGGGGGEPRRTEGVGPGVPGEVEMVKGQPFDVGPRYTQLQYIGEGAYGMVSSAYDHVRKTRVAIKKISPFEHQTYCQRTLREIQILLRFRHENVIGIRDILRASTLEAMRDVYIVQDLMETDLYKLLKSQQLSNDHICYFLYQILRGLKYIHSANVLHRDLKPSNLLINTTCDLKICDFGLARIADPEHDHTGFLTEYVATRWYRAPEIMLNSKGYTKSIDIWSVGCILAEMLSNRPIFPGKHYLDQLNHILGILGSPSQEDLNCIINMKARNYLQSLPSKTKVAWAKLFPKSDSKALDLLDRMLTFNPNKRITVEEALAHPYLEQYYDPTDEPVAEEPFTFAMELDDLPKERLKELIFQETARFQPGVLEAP
How it was run: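 Radiometric assay at 28–30 °C in 25 mM HEPES pH 7.5, 50 mM KCl, 0.1 mM EDTA/EGTA, 2 mM DTT, 11 mM MgCl2, 10 μg mL−1 BSA and 5% DMSO (final). 2 nM activated ERK1 was used with 10 μM His-Ets-1 (1–138). Reactions were started with [γ-32P]ATP (10 or 100 μM). IC50 came from fitting rate versus inhibitor concentration to a hyperbolic decay equation.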

[18] = test system: SW-620; assay: cells; type: cell-based; conditions: SW-620, 10^−5 M, 48 h
[19] = test system: MDA-MB-435; assay: cells; type: cell-based; conditions: MDA-MB-435, 10^−5 M, 48 h
[20] = test system: NCI-H226; assay: cells; type: cell-based; conditions: NCI-H226, 10^−5 M, 48 h
[21] = test system: cleaved PARP in A375 cells; assay: PARP cleavage western blot; type: cell-based, human; conditions: 12 h exposure
How it was run: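 A375 cells (1,000,000 per well) were seeded 24 h, then exposed to several test compound doses for 12 h before lysis in buffer with protease/phosphatase inhibitors. Protein was measured by Bradford. 60 μg lysate was run on 10% SDS-PAGE and blotted to PVDF. Blots were probed for PARP and cleaved PARP, with vinculin as loading control. Done twice.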

[22] = test system: BRAF-mutant A375 melanoma cells; assay: A375 cell viability, MTS assay; type: cell-based; conditions: Homo sapiens, A-375, 72 h, read-out: A375 Cell Viability IC50
How it was run: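 A375 cells were kept in RPMI with 10% heat-inactivated FBS, Glutamax and penicillin/streptomycin at 37 °C in 5% CO2. 2000 cells per well were treated with a range of test compound doses for 72 h. Viability was read by MTS assay. Run in triplicate.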

[23] = test system: A375 cells; assay: anchorage dependent colony formation assay; type: cell-based, human; conditions: A375, 10–14 days
How it was run: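 1000 A375 cells per 60 mm plate adhered for 24 h, then were treated with various test compound doses for 10–14 days. Plates were PBS-washed and fixed in 4% paraformaldehyde (15 min, room temperature). They were stained with 0.2% crystal violet in 20% methanol for 10 min, water-washed and imaged under microscope.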

[24] = test system: ERK substrates (p90RSK and ELK) phosphorylation in A375 cells; assay: western blotting of MAPK pathway phosphorylation in A375 cells after EGF; type: cell-based, human
How it was run: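 A375 cells (1,000,000 per well) were seeded 24 h, then treated with DMSO or test compound (0.5–25 μM) in serum-free medium for 4 or 12 h. Cells were stimulated with 100 nM EGF for 10–15 min, lysed, and 60 μg lysate was blotted. Probes: phospho-p90RSK (Thr573), RSK, phospho-Elk-1 (Ser383), phospho- and total ERK1/2, phospho-JNK (Thr183/Tyr185). Done twice.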

[25] = test system: caspase 3/7 in A375 cells; assay: IncuCyte Caspase 3/7 apoptosis assay; type: cell-based, human; conditions: doses of 3.7 and 33.3 μM, after 48 and 72 h
How it was run: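 2000 A375 cells per well adhered for 24 h, then received test compound doses plus a constant concentration of IncuCyte Caspase-3/7 reagent. Cells were imaged on IncuCyte ZOOM (10× objective) at set time points, and stained cells were counted. Apoptotic cell number was normalized to percentage area confluence at the final time point.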

[26] = ERK1 IC50, 100 μM ATP, 10 μM Ets-1

Compound	Growth percent (G%) [1] [%]	Growth percent (G%) [2] [%]	Growth percent (G%) [3] [%]	Growth percent (G%) [4] [%]	Growth percent (G%) [5] [%]	Growth percent (G%) [6] [%]	Growth percent (G%) [7] [%]	Growth percent (G%) [8] [%]	Growth percent (G%) [9] [%]	Growth percent (G%) [11] [%]	Growth percent (G%) [12] [%]	Growth percent (G%) [13] [%]	Growth percent (G%) [14] [%]	Growth percent (G%) [15] [%]	ability to inhibit p38MAPKα (in words) [16]	IC50 ([16]; p38MAPKα IC50, 10 μM GST-ATF2) [µM]	IC50 [17, 26] [µM]	Growth percent (G%) [18] [%]	Growth percent (G%) [19] [%]	Growth percent (G%) [20] [%]	also measured
O=C1c2ccccc2C(=O)c2c1oc1c2c(=O)[nH]c2ccccc21 [3a, Naphtho[2′,3′:4,5]furo[3,2-c]quinoline-6,7,12(5H)-trione]	104.46	65.70	5.55	43.80	62.72	97.24	102.37	76.92	65.95	102.52	−5.49	92.71	102.57	2.26	did not show any ability to inhibit	> 200	9.12 ± 1.1	89.23	83.72	78.47	Growth percent (G%) [10]: 27.35%; IC50 ([17]; IC50 towards inhibiting ERK, ERK isoform not given): ~9 µM
Cn1c(=O)c2c(=O)c3c4c(oc3oc2c2ccccc21)C(=O)c1ccccc1C4=O [5a, 5-Methyl-5H-naphthalen[2″,3″:4′,5′]furo[3′,2′:4′,5,6]pyrano [3,2-c]quinoline-6,7,8,13-tetraone]	95.03	85.7	87.37	92.01	100.23	87.68	102.02	86.85	86.15	96.96	97.38	101.32	103.64	104.29	did not show any ability to inhibit	–	–	103.1	105.3	88.55	IC50 ([16]; read-out: p38MAPKα IC50, 10 μM GST-ATF2): > 200 µM; IC50 ([17]; read-out: ERK1 IC50, 100 μM ATP, 10 μM Ets-1): 95 ± 10.9 µM; IC50 ([17]; read-out: IC50 towards inhibiting ERK, ERK isoform not given): ≥ 100 µM
O=C1C(Cl)=C(c2c(O)c3c(=O)n(-c4ccccc4)c4ccccc4c3oc2=O)C(=O)c2ccccc21 [compound 6, 3-(3-Chloro-1,4-dioxo-1,4-dihydronaphthalen-2-yl)-4-hydroxy-6-phenyl-2H-pyrano[3,2-c]quinoline-2,5(6H)-dione]	67.28	28.55	16.13	11.44	19.65	69.20	88.70	23.06	38.22	84.18	18.80	18.38	42.85	7.05	little tendency to inhibit	3.1 ± 0.5	0.19 ± 0.01	18.61	87.80	86.30	level of cleaved PARP in A375 [21]: elevated level; IC50 [22]: 0.13 ± 0.03 µM; concentration at which inhibition of colony forming ability starts [23]: 2.5 µM; phosphorylation of ERK substrates (p90RSK and ELK), in words ([24]; A375, 0.5–25 μM, EGF stimulation): dose-dependent inhibition; concentration enough to inhibit ELK phosphorylation ([24]; A375, 12 h, then EGF 100 nM): 2.5 µM; concentration enough to inhibit p-90RSK phosphorylation ([24]; A375, 12 h, then EGF 100 nM): 10 µM; effect on ERK or MKK½ phosphorylation or the JNK pathway ([24]; A375, EGF stimulation): no effect; caspase 3/7 activity in A375 [25]: activation of caspase 3/7

— publication PMC6543826 (Bioorganic chemistry, 2018)
